Assay results published in article PMC9401513 (Clinical Cancer Research, 2021).
Where a SMILES comes first, the peptide text is derived from it. [ ]: non-standard residue; d: D form. The star is where a group is joined. Dolaproine = CO[C@@H]([C@@H]1CCCN1)[C@@H](C)C(=O)O; Dil = CC[C@H](C)[C@H](NC)[C@@H](CC(=O)O)OC; Doe = c1ccc(C[C@H](N*)c2nccs2)cc1; Aib = CC(C)(N)C(=O)O

B1: hu6M024: humanized anti-PTK7 mAb (IgG1); total antibody = conjugated or unconjugated mAb (antibody, chains of the INN, looked up, V domains shown)
VH: QVQLVQSGPEVKKPGASVKVSCKASGYTFTDYAVHWVRQAPGKRLEWIGVISTYNDYTYNNQDFKGRVTMTRDTSASTAYMELSRLRSEDTAVYYCARGNSYFYALDYWGQGTSVTVSS
VL: EIVLTQSPATLSLSPGERATLSCRASESVDSYGKSFMHWYQQKPGQAPRLLIYRASNLESGIPARFSGSGSGTDFTLTISSLEPEDFAVYYCQQSNEDPWTFGGGTKLEIK

Columns and labels:
CYP3A4 = CYP3A4 (Homo sapiens, UniProt P08684); test: Drug-drug interaction substudy with multiple-dose fluconazole; assay type: in vivo; settings: PF-06647020 co-administered with multiple-dose fluconazole, 11 patients
In short: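 Single-dose test ADC was given alone in cycle 1 (reference) and co-administered with multiple-dose fluconazole in cycle 2 (test). Unconjugated payload exposure was measured as dose-normalized AUCinf and Cmax from noncompartmental analysis. Results were expressed as ratios of adjusted geometric means with 90% confidence intervals.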

[1] = Clinical pharmacokinetics; assay type: in vivo, human; settings: 0.2 to 3.7 mg/kg every 3 weeks dose levels of PF-06647020

Sequence of CYP3A4 (P08684 whole entry): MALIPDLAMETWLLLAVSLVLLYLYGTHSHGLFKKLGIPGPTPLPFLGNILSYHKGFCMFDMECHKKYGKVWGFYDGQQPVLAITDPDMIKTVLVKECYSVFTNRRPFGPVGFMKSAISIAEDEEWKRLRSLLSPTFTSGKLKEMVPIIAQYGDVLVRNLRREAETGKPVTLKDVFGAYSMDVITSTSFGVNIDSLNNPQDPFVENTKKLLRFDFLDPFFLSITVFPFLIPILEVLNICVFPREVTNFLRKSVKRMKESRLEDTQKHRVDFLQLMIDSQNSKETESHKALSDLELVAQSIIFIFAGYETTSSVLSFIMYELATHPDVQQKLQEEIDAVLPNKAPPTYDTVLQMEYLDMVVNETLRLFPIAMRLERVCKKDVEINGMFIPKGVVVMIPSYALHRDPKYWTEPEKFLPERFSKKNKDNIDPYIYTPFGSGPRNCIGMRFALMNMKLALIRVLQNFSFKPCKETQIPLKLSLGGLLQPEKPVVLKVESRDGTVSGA

Row | Molecule | impact of fluconazole co-administration on overall exposure (CYP3A4) | systemic exposure (AUCtau, Cmax) versus dose [1]
1 | CC[C@H](C)[C@@H]([C@@H](CC(=O)N1CCC[C@H]1[C@H](OC)[C@@H](C)C(=O)N[C@@H](Cc1ccccc1)c1nccs1)OC)N(C)C(=O)[C@@H](NC(=O)C(C)(C)N)C(C)C [PF-06380101, auristatin-0101] (H-[Aib]V[Dil][Dolaproine]-Doe) | did not have a notable impact | 
2 | B1 | did not have a notable impact | generally increased in a dose-related manner
